Assay results as given in paper PMC2077835 (Drug metabolism and disposition: the biological fate of …, 2006).

Assays:
[1] = target: recombinant human CYP4F12 (Homo sapiens, UniProt Q9HCS2); assay: DB289 consumption by recombinant CYP4F12; type: in vitro ADME; conditions: 3.0 μM DB289, 50 pmol/ml P450, 15 min
Method in brief: (§1)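 A second recombinant panel (Supersomes; the CYP2J2, CYP3A7 and CYP4F forms coexpressed with reductase and cytochrome b5). Each enzyme was incubated alone with 3.0 μM substrate and NADPH in pH 7.4 phosphate/MgCl2 at 37°C for 15 min. Acetonitrile quench with internal standard, centrifugation, LC/MS/MS. Percent consumed normalised to 0 min. Control Supersomes; means of duplicates.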

CYP4A11 = CYP4A11 (Homo sapiens, UniProt Q02928); assay: Inhibition of P450 activities by DB289: lauric acid 12-hydroxylation; type: in vitro ADME; conditions: 3.0 μM DB289, pooled HLMs 0.25 mg/ml
Method in brief: (§2)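 Test compound (3.0 μM) was preincubated 0 and 15 min with pooled microsomes (0.25 mg/ml) and 2 mM NADPH (final concentrations). A P450-selective marker substrate was then added and marker activity measured. Reference selective chemical inhibitors were run for comparison (none for CYP4A11). Solvent-only controls.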

CYP2A6 [2] = target: T1, CYP2A6 (Homo sapiens, UniProt P11509); assay: DB289 consumption by recombinant CYP2A6; type: in vitro ADME; conditions: 3.0 μM DB289, 50 pmol/ml P450, 15 min
Method in brief: (§3)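 Baculovirus-insect-cell Supersomes coexpressing human P450 with NADPH-P450 reductase; the CYP2E1 enzyme also had cytochrome b5. 3.0 μM substrate, 50 pmol/ml P450 (100 pmol/ml for CYP2C8 and CYP2C9), in 100 mM phosphate pH 7.4 with 3.3 mM MgCl2 and 1 mM NADPH, 37°C, 15 min. Quenched in ice-cold acidified acetonitrile with deuterated internal standard, then LC/MS/MS. Percent consumed relative to 0 min; control Supersomes; duplicates.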

CYP2E1 = CYP2E1 (Homo sapiens, UniProt P05181); assay: DB289 consumption by recombinant CYP2E1; type: in vitro ADME; conditions: 3.0 μM DB289, 50 pmol/ml P450, 15 min
Method in brief: as §3

CYP2A6 [3] = target: T1, CYP2A6; assay: Inhibition of P450 activities by DB289: coumarin 7-hydroxylation; type: in vitro ADME; conditions: 3.0 μM DB289, pooled HLMs 0.25 mg/ml
Method in brief: as §2

CYP2D6 = CYP2D6 (Homo sapiens, UniProt P10635); assay: Inhibition of P450 activities by DB289: debrisoquine 4-hydroxylation; type: in vitro ADME; conditions: 3.0 μM DB289, pooled HLMs 0.25 mg/ml
Method in brief: as §2

[4] = DB289 metabolism by heat-inactivated human liver microsomes; type: in vitro ADME; conditions: 60°C for 90 s; data not shown
Method in brief: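 Human liver microsomes were heated at 60°C for 90 s before incubation to inactivate flavin monooxygenase. Then used in standard NADPH incubations (pH 7.4 phosphate, MgCl2, 37°C) to test FMO contribution to substrate metabolism.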

CYP2C19 = CYP2C19 (Homo sapiens, UniProt P33261); assay: Inhibition of P450 activities by DB289: S-mephenytoin 4′-hydroxylation; type: in vitro ADME; conditions: 3.0 μM DB289, pooled HLMs 0.25 mg/ml
Method in brief: as §2

CYP2J2 = target: T2, CYP2J2 (Homo sapiens, UniProt P51589); assay: DB289 consumption by recombinant CYP2J2; type: in vitro ADME; conditions: 3.0 μM DB289, 50 pmol/ml P450, 15 min
T2 sequence (P51589 1-502): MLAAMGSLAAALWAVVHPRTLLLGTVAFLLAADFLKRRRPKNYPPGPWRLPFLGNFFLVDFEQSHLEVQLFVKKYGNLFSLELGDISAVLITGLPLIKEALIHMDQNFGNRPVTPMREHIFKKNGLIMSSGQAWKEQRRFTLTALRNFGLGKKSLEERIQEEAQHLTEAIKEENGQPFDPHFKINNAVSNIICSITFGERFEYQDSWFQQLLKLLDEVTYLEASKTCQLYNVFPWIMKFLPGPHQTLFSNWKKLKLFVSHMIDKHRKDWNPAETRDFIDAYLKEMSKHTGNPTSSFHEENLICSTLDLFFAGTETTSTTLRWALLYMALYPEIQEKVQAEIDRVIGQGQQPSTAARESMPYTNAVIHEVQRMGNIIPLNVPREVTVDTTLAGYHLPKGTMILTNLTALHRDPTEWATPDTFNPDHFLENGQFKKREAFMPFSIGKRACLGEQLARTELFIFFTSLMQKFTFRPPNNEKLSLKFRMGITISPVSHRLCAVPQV
Method in brief: as §1

[5] = ref Fitzpatrick et al., 2004; cited from earlier work
recombinant CYP4F2 = target: T3, recombinant CYP4F2 (Homo sapiens, UniProt P78329); assay: DB289 consumption by recombinant CYP4F2; type: in vitro ADME; conditions: 3.0 μM DB289, 50 pmol/ml P450, 15 min
T3 sequence (P78329 5-520): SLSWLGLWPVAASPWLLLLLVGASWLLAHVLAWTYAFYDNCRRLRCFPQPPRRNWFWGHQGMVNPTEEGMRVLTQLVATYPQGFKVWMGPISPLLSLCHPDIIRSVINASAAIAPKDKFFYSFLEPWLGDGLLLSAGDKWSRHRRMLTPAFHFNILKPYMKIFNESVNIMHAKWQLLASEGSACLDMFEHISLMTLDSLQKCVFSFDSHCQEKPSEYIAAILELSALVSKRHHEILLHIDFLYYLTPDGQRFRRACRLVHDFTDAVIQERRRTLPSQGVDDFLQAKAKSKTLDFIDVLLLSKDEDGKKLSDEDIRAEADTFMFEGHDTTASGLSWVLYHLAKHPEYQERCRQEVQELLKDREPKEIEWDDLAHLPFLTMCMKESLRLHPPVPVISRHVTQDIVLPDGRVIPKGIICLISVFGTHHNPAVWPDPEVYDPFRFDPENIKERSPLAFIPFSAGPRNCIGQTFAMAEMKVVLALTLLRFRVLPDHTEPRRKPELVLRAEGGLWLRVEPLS
Method in brief: as §1

[6] = target: flavin monooxygenase 3 (FMO3) (Homo sapiens, UniProt P31513); assay: Incubation of DB289 with recombinant FMO3; type: in vitro ADME; conditions: FMO3 0.5 mg/ml
Method in brief: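 Baculovirus insect-cell-expressed human FMO3 at 0.5 mg/ml. Incubated with substrate under the conditions used for the liver-microsome consumption assay: pH 7.4 phosphate, MgCl2, NADPH, 37°C. Analysed by LC/MS/MS.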

recombinant human CYP3A4 = recombinant human CYP3A4 (Homo sapiens, UniProt P08684); assay: DB289 consumption by recombinant CYP3A4; type: in vitro ADME; conditions: 3.0 μM DB289, 50 pmol/ml P450, 15 min
Method in brief: as §3

T1 sequence (P11509 whole entry): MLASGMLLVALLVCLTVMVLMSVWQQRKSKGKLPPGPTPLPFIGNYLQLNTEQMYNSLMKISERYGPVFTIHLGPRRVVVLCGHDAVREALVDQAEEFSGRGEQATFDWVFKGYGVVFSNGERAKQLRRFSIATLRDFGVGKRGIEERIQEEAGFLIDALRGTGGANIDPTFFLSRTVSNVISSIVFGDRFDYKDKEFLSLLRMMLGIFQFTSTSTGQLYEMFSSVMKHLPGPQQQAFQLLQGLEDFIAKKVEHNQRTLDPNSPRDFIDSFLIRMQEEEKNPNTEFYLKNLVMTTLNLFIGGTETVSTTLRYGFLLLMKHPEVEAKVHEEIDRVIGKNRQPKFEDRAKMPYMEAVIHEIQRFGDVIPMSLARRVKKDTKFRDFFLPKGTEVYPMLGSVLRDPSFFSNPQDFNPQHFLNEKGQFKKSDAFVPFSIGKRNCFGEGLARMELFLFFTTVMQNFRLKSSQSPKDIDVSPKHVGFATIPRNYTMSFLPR
Chain of CYP2D6 (P10635 whole entry): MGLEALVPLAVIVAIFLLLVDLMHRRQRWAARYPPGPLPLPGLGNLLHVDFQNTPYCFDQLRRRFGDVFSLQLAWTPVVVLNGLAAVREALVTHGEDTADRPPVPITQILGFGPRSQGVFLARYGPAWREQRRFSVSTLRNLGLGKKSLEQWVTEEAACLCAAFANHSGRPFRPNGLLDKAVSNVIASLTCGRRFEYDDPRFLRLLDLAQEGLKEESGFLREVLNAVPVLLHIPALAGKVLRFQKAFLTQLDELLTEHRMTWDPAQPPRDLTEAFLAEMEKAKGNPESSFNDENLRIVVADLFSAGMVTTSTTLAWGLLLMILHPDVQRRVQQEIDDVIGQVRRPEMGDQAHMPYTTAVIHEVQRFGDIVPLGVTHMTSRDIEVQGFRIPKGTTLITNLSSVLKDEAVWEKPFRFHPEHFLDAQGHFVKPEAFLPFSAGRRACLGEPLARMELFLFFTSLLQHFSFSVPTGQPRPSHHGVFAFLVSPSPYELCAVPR
Chain of CYP4A11 (Q02928 5-519): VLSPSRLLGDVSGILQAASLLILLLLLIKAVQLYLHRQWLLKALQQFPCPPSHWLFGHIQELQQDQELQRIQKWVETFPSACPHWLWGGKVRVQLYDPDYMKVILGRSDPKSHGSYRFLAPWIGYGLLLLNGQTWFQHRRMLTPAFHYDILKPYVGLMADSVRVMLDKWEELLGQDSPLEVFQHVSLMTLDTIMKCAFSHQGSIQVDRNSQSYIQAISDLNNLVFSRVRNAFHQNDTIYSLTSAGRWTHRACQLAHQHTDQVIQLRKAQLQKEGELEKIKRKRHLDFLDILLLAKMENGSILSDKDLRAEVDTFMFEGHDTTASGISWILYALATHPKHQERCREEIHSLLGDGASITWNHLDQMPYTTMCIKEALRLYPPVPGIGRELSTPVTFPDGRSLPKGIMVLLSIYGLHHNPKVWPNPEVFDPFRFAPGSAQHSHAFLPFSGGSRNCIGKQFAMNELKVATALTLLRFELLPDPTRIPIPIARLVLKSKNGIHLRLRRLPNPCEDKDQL
Chain of CYP2C19 (P33261 whole entry): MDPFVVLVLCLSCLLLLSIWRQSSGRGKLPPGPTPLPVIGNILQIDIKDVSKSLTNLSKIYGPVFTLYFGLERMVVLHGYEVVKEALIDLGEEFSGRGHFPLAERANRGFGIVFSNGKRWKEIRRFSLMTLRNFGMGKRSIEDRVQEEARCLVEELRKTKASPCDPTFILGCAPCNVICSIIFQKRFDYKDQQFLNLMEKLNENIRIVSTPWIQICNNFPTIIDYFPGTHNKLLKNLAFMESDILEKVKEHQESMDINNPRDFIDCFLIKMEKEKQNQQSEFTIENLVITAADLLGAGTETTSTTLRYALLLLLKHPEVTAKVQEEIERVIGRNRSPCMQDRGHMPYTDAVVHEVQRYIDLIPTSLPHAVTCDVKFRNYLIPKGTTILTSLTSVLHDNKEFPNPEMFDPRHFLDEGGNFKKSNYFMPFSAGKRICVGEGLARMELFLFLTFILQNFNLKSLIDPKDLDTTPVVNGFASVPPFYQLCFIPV
Chain of flavin monooxygenase 3 (FMO3) (P31513 whole entry): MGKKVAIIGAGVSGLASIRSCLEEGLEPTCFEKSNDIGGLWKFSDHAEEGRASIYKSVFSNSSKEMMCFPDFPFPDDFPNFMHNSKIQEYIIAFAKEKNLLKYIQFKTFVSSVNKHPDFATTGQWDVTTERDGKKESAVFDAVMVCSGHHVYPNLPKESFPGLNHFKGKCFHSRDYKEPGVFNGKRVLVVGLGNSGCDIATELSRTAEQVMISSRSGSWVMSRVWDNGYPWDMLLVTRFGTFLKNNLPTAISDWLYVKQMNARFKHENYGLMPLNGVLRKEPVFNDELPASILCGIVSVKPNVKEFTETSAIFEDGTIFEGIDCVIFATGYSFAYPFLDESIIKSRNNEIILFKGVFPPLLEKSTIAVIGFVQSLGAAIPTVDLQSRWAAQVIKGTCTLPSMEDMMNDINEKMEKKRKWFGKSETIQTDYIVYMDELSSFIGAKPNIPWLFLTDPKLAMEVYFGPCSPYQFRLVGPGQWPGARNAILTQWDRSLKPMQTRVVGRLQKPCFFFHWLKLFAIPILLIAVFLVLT
Chain of recombinant human CYP4F12 (Q9HCS2 whole entry): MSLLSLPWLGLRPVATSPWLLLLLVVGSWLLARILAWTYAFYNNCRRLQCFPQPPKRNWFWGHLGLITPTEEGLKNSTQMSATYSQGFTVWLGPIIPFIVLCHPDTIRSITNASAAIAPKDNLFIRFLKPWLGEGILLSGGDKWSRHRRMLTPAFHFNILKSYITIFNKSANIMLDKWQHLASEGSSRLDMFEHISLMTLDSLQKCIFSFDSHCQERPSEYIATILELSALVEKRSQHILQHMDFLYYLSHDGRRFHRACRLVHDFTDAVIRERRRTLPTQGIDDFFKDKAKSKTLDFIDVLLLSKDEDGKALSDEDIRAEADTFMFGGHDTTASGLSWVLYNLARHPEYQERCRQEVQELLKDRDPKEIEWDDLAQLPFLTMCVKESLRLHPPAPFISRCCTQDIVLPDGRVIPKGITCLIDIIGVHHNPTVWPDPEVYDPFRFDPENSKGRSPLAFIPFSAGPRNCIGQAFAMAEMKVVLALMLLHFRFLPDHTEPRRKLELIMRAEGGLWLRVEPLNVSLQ
Chain of CYP2E1 (P05181 whole entry): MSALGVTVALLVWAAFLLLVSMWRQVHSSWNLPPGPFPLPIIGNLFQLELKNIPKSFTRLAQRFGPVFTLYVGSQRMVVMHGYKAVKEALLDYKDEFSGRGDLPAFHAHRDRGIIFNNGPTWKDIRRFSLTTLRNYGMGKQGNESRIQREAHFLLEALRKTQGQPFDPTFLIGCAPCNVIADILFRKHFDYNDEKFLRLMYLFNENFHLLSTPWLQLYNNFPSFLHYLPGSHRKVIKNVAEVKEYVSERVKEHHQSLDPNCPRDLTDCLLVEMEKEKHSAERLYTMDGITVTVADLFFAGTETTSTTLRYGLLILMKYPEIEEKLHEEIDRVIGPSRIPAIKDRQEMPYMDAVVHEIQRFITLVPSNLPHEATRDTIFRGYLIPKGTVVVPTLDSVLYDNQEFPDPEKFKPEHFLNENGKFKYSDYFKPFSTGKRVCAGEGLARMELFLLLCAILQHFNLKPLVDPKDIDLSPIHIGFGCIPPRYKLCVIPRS
Chain of recombinant human CYP3A4 (P08684 2-503 limits assumed): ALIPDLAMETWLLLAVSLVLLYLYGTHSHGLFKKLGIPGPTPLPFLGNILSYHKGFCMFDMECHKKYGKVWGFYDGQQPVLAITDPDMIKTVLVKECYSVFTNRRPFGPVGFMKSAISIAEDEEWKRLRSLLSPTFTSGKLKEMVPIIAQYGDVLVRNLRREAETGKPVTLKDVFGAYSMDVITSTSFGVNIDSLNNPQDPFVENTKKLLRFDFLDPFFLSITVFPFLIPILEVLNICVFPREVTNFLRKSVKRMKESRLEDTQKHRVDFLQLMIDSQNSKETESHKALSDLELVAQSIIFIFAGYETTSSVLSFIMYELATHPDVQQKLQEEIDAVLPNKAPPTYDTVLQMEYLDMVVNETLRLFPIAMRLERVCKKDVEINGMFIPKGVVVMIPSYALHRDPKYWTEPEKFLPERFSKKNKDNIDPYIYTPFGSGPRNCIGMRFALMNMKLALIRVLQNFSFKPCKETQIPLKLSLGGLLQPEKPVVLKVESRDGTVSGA

CON=C(N)c1ccc(-c2ccc(-c3ccc(C(N)=NOC)cc3)o2)cc1 [DB289, 2,5-bis(4-amidinophenyl)furan-bis-O-methylamidoxime]
percentage of substrate consumed [1]: 10%
inhibition of CYP4A11 activity (CYP4A11): minimal to no inhibition
percentage of substrate consumed (CYP2A6 [2]): less than 5%
percentage of substrate consumed (CYP2E1): 7%
inhibition of CYP2A6 activity (CYP2A6 [3]): minimal to no inhibition
inhibition of CYP2D6 activity (CYP2D6): minimal to no inhibition
effect of heat inactivation of microsomes on DB289 metabolism [4]: did not impede DB289 metabolism
inhibition of CYP2C19 activity (CYP2C19): minimal to no inhibition
percentage of substrate consumed (CYP2J2): 85%
plasma protein binding [5]: high plasma protein-binding
percentage of substrate consumed (recombinant CYP4F2): 98%
metabolism of DB289 by recombinant human FMO3 [6]: did not show any detectable metabolism
percentage of substrate consumed (recombinant human CYP3A4): 18%
